Experimental data reported in ChEMBL document CHEMBL4627349, “Synthesis and evaluation of the performance of a small molecule library based on diverse tropane-related scaffolds” (Bioorg Med Chem, 2020).
Active and inactive are the calls of the source.

Experiments:
Plasmodium falciparum = assay: Antiplasmodial activity against chloroquine-sensitive Plasmodium falciparum NF54 by lactate dehydrogenase assay; format: functional, organism-based
Method in brief: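 Dose-response format against chloroquine-susceptible NF54 parasites, with lactate dehydrogenase activity as the parasite-viability marker.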

C3H 10T1/2 = assay: Inhibition of Hedgehog signaling pathway in mouse C3H10T1/2 cells assessed as reduction in osteoblast differentiation at 10 uM measured after 96 hrs by alkaline phosphatase CDP-star substrate based luminescence assay relative to control; format: cell-based
Method in brief: (§1)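 Single-concentration primary screen at 10 µM in an osteoblast differentiation assay for Hedgehog signalling inhibition, with cell viability monitored alongside. Hits were defined as at least 50% inhibition of signalling with <20% impact on cell viability.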

[1] = Cytotoxicity against mouse C3H10T1/2 cells assessed as effect on cell viability at 10 uM relative to control; format: cell-based, C3H 10T1/2; conditions: read-out: Activity; method in brief: as §1
[2] = Inhibition of Hedgehog signaling pathway in mouse C3H10T1/2 cells assessed as reduction in osteoblast differentiation measured after 96 hrs by alkaline phosphatase CDP-star substrate based luminescence assay; format: cell-based; conditions: C3H 10T1/2, 96 h

SMILES | IC50 (Plasmodium falciparum) | Activity (Plasmodium falciparum) | also measured
CN1C2CC(S(C)(=O)=O)C1C(c1ccc(F)cc1)CC2OCc1ccc(C#N)cc1 (centres undefined) | 5.5 µM | – | –
CN(Cc1ccc(OC(F)(F)F)cc1)C1CCC2C(S(C)(=O)=O)CC1N2C (centres undefined) | 5.7 µM | – | –
CS(=O)(=O)C1CC2C(=O)c3n[nH]c(C(=O)O)c3C1N2Cc1ccccc1 (centres undefined) | 5.4 µM | – | –
CN1C2CC(S(C)(=O)=O)C1Cc1cccnc12 (centres undefined) | – | Active | –
CN1C2CC(S(C)(=O)=O)C1C1CN(c3ccccn3)CC1C2O (centres undefined) | 5.4 µM | – | –
CN1C2CC(S(C)(=O)=O)C1Cc1c(-c3ccccc3)ccnc12 (centres undefined) | – | Active | –
CS(=O)(=O)C1CC2c3ncccc3CC1N2Cc1ccccc1 (centres undefined) | – | Active | –
CS(=O)(=O)C1CC2c3c(c4ccccc4n3CC#N)CC1N2Cc1ccccc1 (centres undefined) | – | – | inhibition (C3H 10T1/2): > 50%; viability at 10 µM [1]: < 20%; EC50 [2]: 4.2 µM
CN1C2CC(S(=O)(=O)N(C)C)C1Cc1cccnc12 (centres undefined) | – | Active | –
CS(=O)(=O)C1CC2c3c(c4ccccc4n3S(C)(=O)=O)CC1N2Cc1ccccc1 (centres undefined) | – | – | inhibition (C3H 10T1/2): > 50%; viability at 10 µM [1]: < 20%; EC50 [2]: 4.4 µM
